From ChEMBL document CHEMBL1157079, “Labdane diterpenes from the aerial parts of Curcuma comosa enhance fetal hemoglobin production in an erythroid cell line” (J Nat Prod, 2010)
Active and inactive are the calls of the source. No cut-off for these calls is given here.

Columns and labels:
K562 [1] = assay: Induction of fetal heamoglobin level in human K562 cells assessed as increase in enhanced GFP expression under the control of gamma-globin promoter at 5 uM after 5 days by flow cytometry; assay type: functional
How it was run: (§1)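 Stable reporter line K562::∆Gγ-Aγ EGFP, carrying the EGFP gene under a γ-globin promoter within the intact human β-globin locus. Compounds tested at 5-100 µM. Read-out is EGFP expression as fold change relative to untreated, with % cell viability measured alongside. Hemin 50 µM and cisplatin 10 µM serve as reference inducers, with a DMSO vehicle control. Values are mean ± SD of three independent experiments.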

[2] = Cytotoxicity against human K562 cells assessed as cell viability at 5 uM; assay type: cell-based; details: read-out: Activity; how it was run: as §1
K562 [3] = assay: Induction of fetal heamoglobin level in human K562 cells assessed as increase in enhanced-GFP expression under the control of gamma-globin promoter at 5 to 100 uM after 5 days by flow cytometry; assay type: functional, cell-based; how it was run: as §1
K562 [4] = assay: Induction of fetal heamoglobin level in human K562 cells assessed as increase in enhanced GFP expression under the control of gamma-globin promoter after 5 days by flow cytometry; assay type: functional, cell-based; how it was run: as §1
[5] = Cytotoxicity against human K562 cells assessed as cell viability at 20 uM; assay type: cell-based; details: read-out: Activity; how it was run: as §1
K562 [6] = assay: Induction of fetal heamoglobin level in human K562 cells assessed as increase in enhanced-GFP expression under the control of gamma-globin promoter at 20 uM after 5 days by flow cytometry; assay type: functional; how it was run: as §1
K562 [7] = assay: Induction of fetal heamoglobin level in human K562 cells assessed as increase in enhanced-GFP expression under the control of gamma-globin promoter at 30 uM after 5 days by flow cytometry; assay type: functional; how it was run: as §1
[8] = Cytotoxicity against human K562 cells assessed as cell viability at 30 uM; assay type: cell-based; details: read-out: Activity; how it was run: as §1

Structure (SMILES): C=C1CC[C@H]2C(C)(C)[C@@H](O)CC[C@]2(C)[C@H]1/C=C/C1=CCOC1=O [CURCUCOMOSIN B]
- fold change (FC) (K562 [1]): 1
- viability at 5 µM [2]: 87.7%
- Activity (K562 [3]): inactive

Structure (SMILES): C=C1CC[C@H]2C(C)(C)CCC[C@]2(C)[C@H]1/C=C/C1=CCOC1=O [VILLOSIN]
- fold change (FC) (K562 [1]): 1
- viability at 5 µM [2]: 88.9%
- Activity (K562 [3]): inactive

Structure (SMILES): C=C1CC[C@H]2C(C)(C)C(=O)CC[C@]2(C)[C@H]1/C=C/C1=CCOC1=O [CURCUCOMOSIN A]
- fold change (FC) (K562 [1]): 1
- viability at 5 µM [2]: 85.8%
- Activity (K562 [3]): inactive

Structure (SMILES): C=C1CC[C@H]2C(C)(C)CCC[C@]2(C)[C@H]1/C=C/C1=C(O)COC1=O [ZERUMIN]
- fold change (FC) (K562 [1]): 1
- viability at 5 µM [2]: 87.5%
- Activity (K562 [3]): inactive

Structure (SMILES): C=C1CC[C@H]2C(C)(C)CCC[C@]2(C)[C@H]1C/C=C1/C(=O)OC[C@@H]1O [ISOCORONARIN D]
- Activity (K562 [4]): Dose-dependent effect
- viability at 20 µM [5]: 80.7%
- fold change (FC) (K562 [6]): 1.6

Structure (SMILES): C=C1CC[C@H]2C(C)(C)CCC[C@]2(C)[C@H]1C[C@@H](O)C1=CCOC1=O [CURCUCOMOSIN C]
- fold change (FC) (K562 [7]): 1.2
- viability at 30 µM [8]: 75.8%

Structure (SMILES): C=C1CC[C@H]2C(C)(C)CCC[C@]2(C)[C@H]1/C=C/c1ccoc1 [CORONARIN E]
- fold change (FC) (K562 [1]): 0.7
- viability at 5 µM [2]: 87.2%
- Activity (K562 [3]): inactive
